From ChEMBL document CHEMBL1143246, “Design and synthesis of bicyclic pyrimidinones as potent and orally bioavailable HIV-1 integrase inhibitors” (J Med Chem, 2008)

Legend:
[1] = Cmax in dog at 4 mg/kg, po; type: ADME, organism-based, Canis lupus familiaris; parameters: dose 4 mg/kg, route oral; details: in vivo
Outline: (§1)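 In vivo PK: iv dosing in DMSO/PEG400/H₂O mixtures, oral dosing as methylcellulose suspension. Half-life was taken after iv dosing; AUC and Cmax after po dosing.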

[2] = system: Canis familiaris; experiment: Oral bioavailability in dog at 2 mg/kg; type: ADME, organism-based, Canis lupus familiaris; details: in vivo; outline: as §1
[3] = Oral bioavailability in rhesus monkey at 10 mg/kg; type: ADME, organism-based, Macaca mulatta; details: in vivo
[4] = molecular target: Cytochrome P450 2D6 (Homo sapiens, UniProt P10635); experiment: Inhibition of CYP2D6; type: ADME
Sequence of Cytochrome P450 2D6 (P10635 whole entry): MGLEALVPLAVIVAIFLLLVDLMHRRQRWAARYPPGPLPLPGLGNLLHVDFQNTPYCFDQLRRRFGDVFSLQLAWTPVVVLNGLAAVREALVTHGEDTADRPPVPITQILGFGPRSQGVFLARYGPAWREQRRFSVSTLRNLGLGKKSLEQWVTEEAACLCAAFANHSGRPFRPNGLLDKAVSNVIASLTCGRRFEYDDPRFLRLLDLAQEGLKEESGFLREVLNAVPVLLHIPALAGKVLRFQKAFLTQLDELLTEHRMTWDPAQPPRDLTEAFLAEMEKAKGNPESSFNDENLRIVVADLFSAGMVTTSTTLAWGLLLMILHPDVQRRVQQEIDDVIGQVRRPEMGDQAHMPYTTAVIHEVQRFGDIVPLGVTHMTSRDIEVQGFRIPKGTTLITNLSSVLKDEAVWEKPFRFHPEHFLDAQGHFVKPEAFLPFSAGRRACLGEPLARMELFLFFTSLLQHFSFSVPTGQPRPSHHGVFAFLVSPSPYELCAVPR

[5] = molecular target: DNA polymerase beta (Homo sapiens, UniProt P06746); experiment: Inhibition of human DNA polymerase beta
[6] = Inhibition of human DNA polymerase gamma
[7] = Half life in rat at 3 mg/kg, iv; type: ADME, organism-based; parameters: dose 3 mg/kg, route intravenous; details: in vivo; outline: as §1
[8] = AUC in rat at 10 mg/kg, po; details: plasma
[9] = species: Homo sapiens; experiment: Protein binding in human plasma; details: read-out: PPB (converted)
[10] = system: Human immunodeficiency virus 1; experiment: Antiviral activity against HIV1 in human MT4 cell assessed as inhibition of virus spread in presence of 10% fetal bovine serum; type: functional; details: Human immunodeficiency virus 1, MT4; read-out: CIC95
Outline: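 Spread of HIV-1 infection in MT-4 human T-lymphoid cell culture with 10% fetal bovine serum; CIC95 is the concentration inhibiting spread by ≥95%; mean of at least three independent experiments.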

[11] = system: Liver microsomes; experiment: Metabolic stability in human liver microsomes in presence of NADPH and UDPGA; type: ADME, Microsome
Outline: (§2)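 Multiple time points over 1 h: compound 1 µM with liver microsomes 1 mg/mL, in the presence of both UDPGA and NADPH; degradation followed by LC/MS/MS.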

[12] = molecular target: Cytochrome P450 3A4 (Homo sapiens, UniProt P08684); experiment: Inhibition of CYP3A4; type: ADME
Sequence of Cytochrome P450 3A4 (P08684 whole entry): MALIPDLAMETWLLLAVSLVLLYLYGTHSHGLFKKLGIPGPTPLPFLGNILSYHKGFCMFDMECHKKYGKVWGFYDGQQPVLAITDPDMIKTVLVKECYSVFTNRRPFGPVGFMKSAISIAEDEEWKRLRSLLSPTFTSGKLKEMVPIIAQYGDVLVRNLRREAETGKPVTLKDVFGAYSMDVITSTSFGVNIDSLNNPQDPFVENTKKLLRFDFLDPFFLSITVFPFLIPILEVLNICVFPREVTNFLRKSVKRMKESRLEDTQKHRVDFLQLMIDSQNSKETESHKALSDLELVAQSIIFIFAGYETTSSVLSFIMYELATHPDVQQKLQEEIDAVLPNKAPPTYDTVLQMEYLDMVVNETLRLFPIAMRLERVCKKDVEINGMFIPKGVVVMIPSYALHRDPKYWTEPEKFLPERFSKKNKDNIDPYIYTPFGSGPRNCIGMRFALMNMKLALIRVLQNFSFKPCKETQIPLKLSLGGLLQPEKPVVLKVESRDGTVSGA

[13] = molecular target: Cytochrome P450 2C19 (Homo sapiens, UniProt P33261); experiment: Inhibition of CYP2C19; type: ADME
Sequence of Cytochrome P450 2C19 (P33261 whole entry): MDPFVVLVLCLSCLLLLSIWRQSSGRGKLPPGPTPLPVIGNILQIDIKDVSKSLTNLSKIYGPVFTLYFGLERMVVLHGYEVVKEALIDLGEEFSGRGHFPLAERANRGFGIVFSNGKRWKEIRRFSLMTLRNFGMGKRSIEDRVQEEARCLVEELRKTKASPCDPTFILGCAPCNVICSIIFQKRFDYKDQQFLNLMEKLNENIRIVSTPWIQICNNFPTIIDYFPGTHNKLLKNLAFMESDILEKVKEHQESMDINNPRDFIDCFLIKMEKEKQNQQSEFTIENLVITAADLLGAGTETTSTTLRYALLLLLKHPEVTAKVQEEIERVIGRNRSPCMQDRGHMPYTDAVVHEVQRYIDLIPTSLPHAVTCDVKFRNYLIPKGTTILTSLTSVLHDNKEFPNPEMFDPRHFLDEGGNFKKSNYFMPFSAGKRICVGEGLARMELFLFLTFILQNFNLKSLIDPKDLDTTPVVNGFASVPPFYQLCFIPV

[14] = Protein binding in dog plasma; type: ADME, cell-free, Canis lupus familiaris; details: read-out: PPB (converted)
Outline: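 Plasma protein binding measured by ultrafiltration after incubation at 37 °C for 1 h.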

[15] = system: Liver; experiment: Metabolic stability in dog liver microsomes in presence of NADPH and UDPGA; type: ADME, Canis lupus familiaris, Microsome; outline: as §2
[16] = Inhibition of HIV-RNase-H; parameters: species or system Human immunodeficiency virus
[17] = molecular target: T1, DNA polymerase alpha catalytic subunit (Homo sapiens, UniProt P09884); experiment: Inhibition of human DNA polymerase alpha
T1 sequence (P09884 whole entry): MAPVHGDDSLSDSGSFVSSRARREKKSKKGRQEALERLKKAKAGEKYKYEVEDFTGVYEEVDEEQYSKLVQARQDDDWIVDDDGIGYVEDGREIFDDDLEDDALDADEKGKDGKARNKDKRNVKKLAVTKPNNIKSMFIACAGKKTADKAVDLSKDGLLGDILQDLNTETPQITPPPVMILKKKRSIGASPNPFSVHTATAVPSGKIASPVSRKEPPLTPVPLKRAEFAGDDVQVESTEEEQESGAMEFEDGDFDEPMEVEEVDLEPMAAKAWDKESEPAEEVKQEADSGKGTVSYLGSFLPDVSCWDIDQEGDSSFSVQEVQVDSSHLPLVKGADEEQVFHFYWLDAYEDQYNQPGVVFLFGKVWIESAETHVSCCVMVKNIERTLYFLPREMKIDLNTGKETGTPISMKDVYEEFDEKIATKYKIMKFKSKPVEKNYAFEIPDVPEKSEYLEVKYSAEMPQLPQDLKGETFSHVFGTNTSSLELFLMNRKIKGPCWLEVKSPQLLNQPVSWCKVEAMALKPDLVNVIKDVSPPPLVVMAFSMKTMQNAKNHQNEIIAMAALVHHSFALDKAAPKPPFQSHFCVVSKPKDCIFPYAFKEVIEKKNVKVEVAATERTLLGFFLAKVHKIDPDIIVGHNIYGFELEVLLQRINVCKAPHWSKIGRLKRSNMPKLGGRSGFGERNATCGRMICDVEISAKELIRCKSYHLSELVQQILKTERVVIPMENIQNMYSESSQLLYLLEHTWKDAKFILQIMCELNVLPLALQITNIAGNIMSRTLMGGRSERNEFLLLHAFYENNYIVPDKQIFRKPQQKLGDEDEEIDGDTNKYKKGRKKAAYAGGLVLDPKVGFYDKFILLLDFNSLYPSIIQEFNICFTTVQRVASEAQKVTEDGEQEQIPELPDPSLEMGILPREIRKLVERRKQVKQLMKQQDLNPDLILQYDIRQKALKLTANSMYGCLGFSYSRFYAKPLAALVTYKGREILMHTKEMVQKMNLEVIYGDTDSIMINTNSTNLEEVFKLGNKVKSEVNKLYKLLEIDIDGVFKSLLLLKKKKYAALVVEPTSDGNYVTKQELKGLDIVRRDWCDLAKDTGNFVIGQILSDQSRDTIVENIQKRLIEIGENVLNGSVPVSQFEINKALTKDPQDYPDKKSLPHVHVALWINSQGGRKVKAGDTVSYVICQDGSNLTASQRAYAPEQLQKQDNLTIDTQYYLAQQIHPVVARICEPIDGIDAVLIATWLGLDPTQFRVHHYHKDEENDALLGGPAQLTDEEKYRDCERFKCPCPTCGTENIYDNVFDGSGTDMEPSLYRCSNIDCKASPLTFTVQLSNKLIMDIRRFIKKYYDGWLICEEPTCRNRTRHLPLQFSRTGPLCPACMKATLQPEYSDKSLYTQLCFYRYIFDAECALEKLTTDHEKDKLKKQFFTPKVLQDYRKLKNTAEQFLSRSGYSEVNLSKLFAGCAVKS

[18] = Cmax in rhesus monkey at 10 mg/kg, po; type: ADME, organism-based, Macaca mulatta; parameters: dose 10 mg/kg, route oral; details: in vivo
[19] = Volume of distribution at steady state in dog at 1 mg/kg, iv or 2 mg/kg, po; details: in vivo, read-out: Vdss
[20] = Inhibition of recombinant HIV1 integrase strand transfer activity
[21] = system: Liver microsomes; experiment: Metabolic stability in rat liver microsomes in presence of NADPH and UDPGA; type: ADME, Microsome; outline: as §2
[22] = Cmax in dog at 2 mg/kg, po; type: ADME, organism-based, Canis lupus familiaris; parameters: dose 2 mg/kg, route oral; details: in vivo; outline: as §1
[23] = Half life in dog at 1 mg/kg, iv; type: ADME, organism-based, Canis lupus familiaris; parameters: dose 1 mg/kg, route intravenous; details: in vivo; outline: as §1
[24] = system: Canis familiaris; experiment: AUC in dog at 2 mg/kg, po; type: ADME, organism-based, Canis lupus familiaris, Plasma; parameters: dose 2 mg/kg, route oral; details: in vivo; outline: as §1
[25] = Volume of distribution at steady state in rhesus monkey at 2 mg/kg, iv or 10 mg/kg, po; details: in vivo, read-out: Vdss
[26] = Half life in rhesus monkey at 2 mg/kg, iv; type: ADME, organism-based, Macaca mulatta; parameters: dose 2 mg/kg, route intravenous; details: in vivo
Outline: (§3)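 Rhesus dosed 2 mg/kg iv in DMSO; oral arm 10 mg/kg as 0.5% methylcellulose suspension; plasma clearance and iv half-life.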

[27] = Plasma clearance in rat at 3 mg/kg, iv or 10 mg/kg, po; type: ADME, organism-based
[28] = AUC in rhesus monkey at 10 mg/kg, po; type: ADME, organism-based, Macaca mulatta; parameters: dose 10 mg/kg, route oral; details: plasma
[29] = molecular target: Cytochrome P450 2C9 (Homo sapiens, UniProt P11712); experiment: Inhibition of CYP2C9; type: ADME
Sequence of Cytochrome P450 2C9 (P11712 whole entry): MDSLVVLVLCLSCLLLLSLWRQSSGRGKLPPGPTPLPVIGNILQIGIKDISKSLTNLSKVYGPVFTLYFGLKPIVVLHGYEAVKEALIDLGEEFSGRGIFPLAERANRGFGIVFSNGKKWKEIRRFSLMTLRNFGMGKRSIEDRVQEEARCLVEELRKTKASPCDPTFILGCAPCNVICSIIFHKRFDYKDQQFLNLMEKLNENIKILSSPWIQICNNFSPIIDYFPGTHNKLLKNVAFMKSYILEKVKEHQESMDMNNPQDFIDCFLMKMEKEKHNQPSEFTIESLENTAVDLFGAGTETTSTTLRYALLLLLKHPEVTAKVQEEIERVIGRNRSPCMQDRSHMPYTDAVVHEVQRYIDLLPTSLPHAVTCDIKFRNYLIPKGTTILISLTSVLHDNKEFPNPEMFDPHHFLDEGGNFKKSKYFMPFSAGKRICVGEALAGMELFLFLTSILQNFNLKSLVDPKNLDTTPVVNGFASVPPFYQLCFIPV

[30] = Plasma clearance in rhesus monkey at 2 mg/kg, iv or 10 mg/kg, po; type: ADME, organism-based, Macaca mulatta; outline: as §3
[31] = Volume of distribution at steady state in rat at 3 mg/kg, iv or 10 mg/kg, po; type: ADME, organism-based; details: in vivo, read-out: Vdss
Outline: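 Rats received 3 mg/kg intravenously in DMSO/PEG400/H₂O (20%-60%-20%) and 10 mg/kg orally as a 1% methylcellulose suspension. Volume of distribution was derived from the plasma profiles.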

[32] = Protein binding in rat plasma; type: ADME, cell-free; details: read-out: PPB (converted)
Outline: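 Plasma protein binding was measured by ultrafiltration after a 1 h incubation of compound in plasma at 37 °C.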

[33] = system: Human immunodeficiency virus 1; experiment: Antiviral activity against HIV1 in human MT4 cell assessed as inhibition of virus spread in presence of 50% normal human serum; type: functional; details: Human immunodeficiency virus 1, MT4; read-out: CIC95
Outline: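 Spread of HIV-1 infection in MT-4 human T-lymphoid cell culture with 50% normal human serum; CIC95 is the concentration inhibiting spread by ≥95%; mean of at least three independent experiments.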

[34] = molecular target: Voltage-gated inwardly rectifying potassium channel KCNH2 (Homo sapiens, UniProt Q12809); experiment: Inhibition of human ERG
Sequence of Voltage-gated inwardly rectifying potassium channel KCNH2 (Q12809 whole entry): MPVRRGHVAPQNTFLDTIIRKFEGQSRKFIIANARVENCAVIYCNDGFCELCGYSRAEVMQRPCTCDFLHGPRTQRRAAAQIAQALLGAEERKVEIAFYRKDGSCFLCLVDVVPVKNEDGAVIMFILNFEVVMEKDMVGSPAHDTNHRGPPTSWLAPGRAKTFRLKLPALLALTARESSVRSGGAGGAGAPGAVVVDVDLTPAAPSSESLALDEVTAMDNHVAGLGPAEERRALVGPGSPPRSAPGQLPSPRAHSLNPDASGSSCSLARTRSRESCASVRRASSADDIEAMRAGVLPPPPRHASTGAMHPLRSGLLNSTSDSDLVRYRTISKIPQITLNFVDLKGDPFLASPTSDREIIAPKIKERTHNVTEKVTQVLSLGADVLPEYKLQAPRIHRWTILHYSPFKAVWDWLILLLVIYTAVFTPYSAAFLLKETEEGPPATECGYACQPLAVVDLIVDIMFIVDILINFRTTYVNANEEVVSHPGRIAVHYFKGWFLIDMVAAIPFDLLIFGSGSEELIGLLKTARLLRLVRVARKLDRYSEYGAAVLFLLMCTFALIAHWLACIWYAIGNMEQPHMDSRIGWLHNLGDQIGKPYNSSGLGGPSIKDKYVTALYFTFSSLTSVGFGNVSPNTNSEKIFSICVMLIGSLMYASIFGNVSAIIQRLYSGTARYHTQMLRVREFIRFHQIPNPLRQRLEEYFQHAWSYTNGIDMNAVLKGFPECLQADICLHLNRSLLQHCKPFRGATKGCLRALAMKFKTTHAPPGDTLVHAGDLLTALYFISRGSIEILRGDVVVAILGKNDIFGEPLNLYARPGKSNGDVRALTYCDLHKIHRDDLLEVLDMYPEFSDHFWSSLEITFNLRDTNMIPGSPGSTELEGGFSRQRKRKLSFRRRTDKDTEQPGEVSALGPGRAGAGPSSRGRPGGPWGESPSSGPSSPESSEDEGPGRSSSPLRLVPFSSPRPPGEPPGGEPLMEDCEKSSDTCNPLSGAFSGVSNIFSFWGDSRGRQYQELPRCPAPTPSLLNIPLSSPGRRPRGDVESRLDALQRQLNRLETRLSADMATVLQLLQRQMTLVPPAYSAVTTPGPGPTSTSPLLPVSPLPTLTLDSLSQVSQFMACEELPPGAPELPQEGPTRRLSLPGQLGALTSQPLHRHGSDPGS

[35] = Oral bioavailability in rat at 10 mg/kg; type: ADME, organism-based; details: in vivo; outline: as §1

In the case of `CN(C)C(=O)C(=O)N(C)[C@H]1CCCCn2c1nc(C(=O)NCc1ccc(F)cc1)c(O)c2=O`, the Cmax [1] is reported as 27 µM, the F [2] is reported as 61% and the bioavailability [3] is reported as 31%. For the same compound, the IC50 [4] was over 100 µM, the IC50 [5] was over 10 µM and the IC50 [6] was over 10 µM. It also gave a half-life [7] of 7.4 h, an AUC [8] of 37 µM·h and a fraction unbound [9] of 0.19. For the same compound, the IC95 [10] was 0.01 µM, the Stability [11] was 3 µL/min/mg and the IC50 [12] was over 100 µM. For the same compound, the IC50 [13] was over 100 µM, the fraction unbound [14] was 0.24 and the Stability [15] was 4 µL/min/mg. For the same compound, the IC50 [16] was over 50 µM, the IC50 [17] was over 10 µM and the Cmax [18] was 10 µM. The Vd [19] was 0.9 L/kg, the IC50 [20] was 0.012 µM and the Stability [21] was 11 µL/min/mg. For the same compound, the Cmax [22] was 25 µM, the half-life [23] was 2.1 h and the AUC [24] was 31 µM·h. It also gave a Vd [25] of 0.7 L/kg, a half-life [26] of 2.6 h and a clearance [27] of 7 mL/min/kg. The AUC [28] was 14 µM·h, the IC50 [29] was 75 µM and the clearance [30] was 8 mL/min/kg. The Vd [31] was 0.7 L/kg, the fraction unbound [32] was 0.06 and the IC95 [33] was 0.013 µM. For the same compound, the IC50 [34] was over 10 µM and the bioavailability [35] was 64%.
